Laboratory results taken from ChEMBL document CHEMBL1687900, “Potent farnesyltransferase inhibitors with 1,4-diazepane scaffolds as novel destabilizing microtubule agents in hormone-resistant prostate cancer” (J Med Chem, 2011).
The source made the active and inactive calls. No cut-off for these calls is given here.

How the values were obtained:
[1] = Inhibition of FTase
In short: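 Partially purified recombinant yeast FTase (2.2 mg/mL stock) and dansyl-GCVLS peptide (2 μM solution) were used with inhibitor in DMSO. Buffer was 50 mM Tris/HCl pH 7.5, 5.5 mM DTT, 10 mM MgCl2, 10 μM ZnCl2 and 0.08% CHAPS. Reaction was started with 10 μM FPP solution (1:10 addition). Fluorescence (ex 340 / em 486 nm) was followed 15 min at 30 °C. Values are the mean of three determinations.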

PC-3 [2] = test: Anticancer activity against hormone-resistant human PC3 cells assessed as cell proliferation after 72 hrs by MTT assay; assay type: functional, cell-based; settings: PC-3, 72 h
In short: (§1)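 DU145 or PC3 cells (RPMI 1640, 10% FBS, 2 mM glutamine, 37 °C, 5% CO2) seeded at (1.6-1.8) 10^4 per well. After 72 h they were serum-deprived, and next day treated with various compound concentrations for 72 h. Viability was read by MTT (4 mg/mL, 4 h), SDS/HCl lysis and absorbance at 570 nm. Values come from at least three independent determinations.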

DU-145 [3] = test: Anticancer activity against hormone-resistant human DU145 cells assessed as cell proliferation after 72 hrs by MTT assay; assay type: functional, cell-based; settings: DU-145, 72 h; in short: as §1
PC-3 [4] = test: Anticancer activity against hormone-resistant human PC3 cells assessed as cell proliferation at 100 uM after 72 hrs by MTT assay; assay type: functional; settings: PC-3, 72 h
DU-145 [5] = test: Anticancer activity against hormone-resistant human DU145 cells assessed as cell proliferation at 100 uM after 72 hrs by MTT assay; assay type: functional; settings: DU-145, 72 h
Liver microsomes = test: Metabolic stability of the compound in human liver microsome assessed as compound remaining; assay type: ADME
In short: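 Metabolic stability was tested in human liver microsomes, expressed as percentage of parent compound remaining at assay end.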

PC-3 [6] = test: Induction of disorganization of tubulin in human PC3 cells assessed as decrease in microtubulin mass at 18 uM by immunofluorescence microscopy; assay type: functional, cell-based
In short: (§2)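 PC3 cells were grown on poly-D-lysine coverslips overnight, synchronized, then exposed 24 h to compound or DMSO. They were fixed in 4% paraformaldehyde, permeabilized with 0.5% Triton X-100, and blocked 45 min in 5% BSA. Staining used Alexa 488 anti-α-tubulin (1/100). Microtubule network was examined by fluorescence microscopy.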

[7] = Apparent permeability across human Caco2 cells; assay type: ADME, cell-based; settings: Caco-2
PC-3 [8] = test: Induction of disorganization of tubulin in human PC3 cells assessed as microtubule bundles at 18 uM by immunofluorescence microscopy; assay type: functional, cell-based; in short: as §2
PC-3 [9] = test: Anticancer activity against human PC3 cells xenografted mouse assessed as suppression of tumor at 30 mg/kg; assay type: functional
PC-3 [10] = test: Induction of disorganization of tubulin in human PC3 cells assessed as microtubule bundles at 75 uM after 24 hrs by immunofluorescence microscopy; assay type: functional, cell-based; in short: as §2
DU-145 [11] = test: Anticancer activity against human DU145 cells xenografted mouse assessed as suppression of tumor at 30 mg/kg; assay type: functional
PC-3 [12] = test: Induction of disorganization of tubulin in human PC3 cells assessed as decrease in microtubulin mass at 32 uM by immunofluorescence microscopy; assay type: functional, cell-based; in short: as §2
PC-3 [13] = test: Induction of disorganization of tubulin in human PC3 cells assessed as microtubule bundles at 32 uM by immunofluorescence microscopy; assay type: functional, cell-based; in short: as §2
PC-3 [14] = test: Induction of disorganization of tubulin in human PC3 cells assessed as microtubule bundles at 21 uM by immunofluorescence microscopy; assay type: functional, cell-based; in short: as §2

Structure (SMILES) | IC50 [1] | IC50 (PC-3 [2]) | IC50 (DU-145 [3]) | inhibition at 100 µM (PC-3 [4]) | inhibition at 100 µM (DU-145 [5]) | further results
N#Cc1ccc(Cn2cncc2CN2CCCN(C(=O)c3ccccc3-c3ccccc3)CC2)cc1 | 0.026 µM | 39 µM | 43 µM | – | – | –
N#Cc1ccc(Cn2cncc2CN2CCCN(C(=O)C3CCCCC3)CC2)cc1 | 0.024 µM | – | – | 20% | 23% | –
N#Cc1ccc(Cn2cncc2CN2CCN(C(=O)c3cccc4ccccc34)CCC2c2ccccc2)cc1 (configuration not stated) | 0.018 µM | 77 µM | 48 µM | – | – | –
N#Cc1ccc(Cn2cncc2CN2CCCN(C(=O)c3cccc4ccccc34)CC2)cc1 | 0.039 µM | 65 µM | 44 µM | – | – | –
N#Cc1ccc(Cn2cncc2CN2CCC(c3ccccc3)N(C(=O)C3CCCCC3)CC2)cc1 (configuration not stated) | 0.503 µM | – | – | 5% | – | –
N#Cc1ccc(Cn2cncc2CN2CCC(c3ccccc3)N(C(=O)c3ccccc3-c3ccccc3)CC2)cc1 (configuration not stated) | 0.057 µM | 50 µM | 47 µM | – | – | –
N#Cc1ccc(Cn2cncc2CN2CCN(C(=O)C3CCCCC3)CCC2c2ccccc2)cc1 (configuration not stated) | 0.007 µM | 18 µM | 29 µM | – | – | Stability (Liver microsomes): 2%; Activity (PC-3 [6]): Active; Papp [7]: 25.1 ×10⁻⁶ cm/s; Activity (PC-3 [8]): Active
N#Cc1ccc(Cn2cncc2CN2CCC(c3ccccc3)N(C(=O)c3cccc4ccccc34)CC2)cc1 (configuration not stated) | 0.06 µM | 50 µM | 54 µM | – | – | –
CNC(=C[N+](=O)[O-])NCCSCc1ccc(CN(C)C)o1 [RANITIDINE] | – | – | – | – | – | Papp [7]: 0.7 ×10⁻⁶ cm/s
Cc1cccc(C(=O)N2CCCN(Cc3cncn3Cc3ccc(C#N)cc3)CC2)c1 | 0.015 µM | – | – | 0% | 34% | –
CC(C)NCC(O)COc1cccc2ccccc12 (configuration not stated) [PROPRANOLOL] | – | – | – | – | – | Papp [7]: 41.1 ×10⁻⁶ cm/s
COc1cccc(C(=O)N2CCCN(Cc3cncn3Cc3ccc(C#N)cc3)CC2)c1OC | 0.043 µM | 80 µM | – | – | 44% | –
CC[C@H](C)[C@@H](CO[C@@H](Cc1ccccc1)C(=O)N[C@@H](CCS(C)(=O)=O)C(=O)OC(C)C)NC[C@@H](N)CS | 0.027 µM | 75 µM | 78 µM | – | – | inhibition in vivo at 30 mg/kg (PC-3 [9]): 87%; Activity (PC-3 [10]): Active; inhibition in vivo at 30 mg/kg (DU-145 [11]): 85%
N#Cc1ccc(Cn2cncc2CN2CCCN(C(=O)c3ccccc3Cl)CC2)cc1 | 0.025 µM | 70 µM | 100 µM | – | – | –
N#Cc1ccc(Cn2cncc2CN2CCN(C(=O)c3ccccc3)CCC2c2ccccc2)cc1 (configuration not stated) | 0.009 µM | 33 µM | 73 µM | – | – | –
CC(CCc1ccccc1)NCC(O)c1ccc(O)c(C(N)=O)c1 (configuration not stated) [LABETALOL] | – | – | – | – | – | Papp [7]: 7.3 ×10⁻⁶ cm/s
CC(C)CC(=O)N1CCCN(Cc2cncn2Cc2ccc(C#N)cc2)CC1 | 0.205 µM | – | – | 13% | 18% | –
N#Cc1ccc(Cn2cncc2CN2CCCN(C(=O)c3ccc(Cl)cc3Cl)CC2)cc1 | 0.041 µM | 26 µM | 45 µM | – | – | –

Structure (SMILES) | IC50 [1] | IC50 (PC-3 [2]) | IC50 (DU-145 [3]) | inhibition at 100 µM (PC-3 [4]) | inhibition at 100 µM (DU-145 [5]) | further results
N#Cc1ccc(Cn2cncc2CN2CCCN(C(=O)c3cccc(-c4ccccc4)c3)CC2)cc1 | 0.043 µM | 44 µM | 42 µM | – | – | –
N#Cc1ccc(Cn2cncc2CN2CCCN(C(=O)Cc3cccc4ccccc34)CC2)cc1 | 0.013 µM | – | 93 µM | 40% | – | –
N#Cc1ccc(Cn2cncc2CN2CCCN(C(=O)c3ccc(-c4ccccc4)cc3)CC2)cc1 | 0.153 µM | 50 µM | 47 µM | – | – | –
N#Cc1ccc(Cn2cncc2CN2CCC(c3ccccc3)N(C(=O)C34CC5CC(CC(C5)C3)C4)CC2)cc1 (configuration not stated) | 0.017 µM | 41 µM | 42 µM | – | – | –
N#Cc1ccc(Cn2cncc2CN2CCCN(C(=O)c3ccc4ccccc4c3)CC2)cc1 | 0.035 µM | 47 µM | 52 µM | – | – | –
N#Cc1ccc(Cn2cncc2CN2CCC(c3ccccc3)N(C(=O)c3ccccc3)CC2)cc1 (configuration not stated) | 0.079 µM | 80 µM | 75 µM | – | – | –
N#Cc1ccc(Cn2cncc2CN2CCCN(C(=O)c3ccccc3Br)CC2)cc1 | 0.064 µM | – | – | 15% | 17% | –
N#Cc1ccc(Cn2cncc2CN2CCN(C(=O)c3ccc(Cl)cc3Cl)CCC2c2ccccc2)cc1 (configuration not stated) | 0.021 µM | 38 µM | 44 µM | – | – | –
N#Cc1ccc(Cn2cncc2CN2CCN(C(=O)C34CC5CC(CC(C5)C3)C4)CCC2c2ccccc2)cc1 (configuration not stated) | 0.006 µM | 32 µM | 32 µM | – | – | Activity (PC-3 [12]): Active; Stability (Liver microsomes): 3%; Activity (PC-3 [13]): Active; Papp [7]: 3.6 ×10⁻⁶ cm/s
N#Cc1ccc(Cn2cncc2CN2CCN(C(=O)c3ccccc3-c3ccccc3)CCC2c2ccccc2)cc1 (configuration not stated) | 0.017 µM | 50 µM | 35 µM | – | – | –
N#Cc1ccc(Cn2cncc2CN2CCCN(C(=O)C34CC5CC(CC(C5)C3)C4)CC2)cc1 | 0.005 µM | 21 µM | 44 µM | – | – | Activity (PC-3 [14]): Active; Stability (Liver microsomes): 1%; Papp [7]: 28.8 ×10⁻⁶ cm/s
N#Cc1ccc(Cn2cncc2CN2CCCN(C(=O)c3ccncc3)CC2)cc1 | 0.142 µM | – | – | 12% | 6% | –
N#Cc1ccc(Cn2cncc2CN2CCCN(C(=O)c3ccsc3)CC2)cc1 | 0.042 µM | – | – | 4% | 3% | –
N#Cc1ccc(Cn2cncc2CN2CCC(c3ccccc3)N(C(=O)c3ccc(Cl)cc3Cl)CC2)cc1 (configuration not stated) | 0.382 µM | 76 µM | – | – | 31% | –
N#Cc1ccc(Cn2cncc2CN2CCCN(C(=O)c3ccccc3F)CC2)cc1 | 0.14 µM | – | – | 2% | 7% | –
N#Cc1ccc(Cn2cncc2CN2CCCN(C(=O)c3ccc(F)cc3)CC2)cc1 | 0.069 µM | – | – | 40% | 27% | –
N#Cc1ccc(Cn2cncc2CN2CCCN(C(=O)c3ccccc3)CC2)cc1 | 0.008 µM | – | – | 22% | 24% | –
